Laboratory results reported in ChEMBL document CHEMBL1932983, “Towards a stable noeuromycin analog with a D-manno configuration: synthesis and glycosidase inhibition of D-manno-like tri- and tetrahydroxylated azepanes” (Bioorg Med Chem, 2012).
Calls of active or inactive are those of the source. No cut-off for these calls is given here.

Columns and labels:
[1] = Inhibition of coffee beans alpha-galactosidase; design: species or system Coffea
[2] = test system: Penicillium decumbens; experiment: Inhibition of Penicillium decumbens alpha-L-rhamnosidase at 1000 uM
In short: (§1)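 Commercial glycosidases were tested with a single inhibitor level of 1000 μM, and percent inhibition was recorded. "NI" means less than 50% inhibition at that concentration.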

[3] = molecular target: Oligo-1,6-glucosidase IMA1 (Saccharomyces cerevisiae S288c) (UniProt P53051); experiment: Inhibition of yeast alpha-glucosidase at 1000 uM; in short: as §1
[4] = molecular target: T1, Uncharacterized protein (Sus scrofa) (UniProt I3LIR5); experiment: Inhibition of pig kidney trehalase at 1000 uM; in short: as §1
T1 sequence (whole entry): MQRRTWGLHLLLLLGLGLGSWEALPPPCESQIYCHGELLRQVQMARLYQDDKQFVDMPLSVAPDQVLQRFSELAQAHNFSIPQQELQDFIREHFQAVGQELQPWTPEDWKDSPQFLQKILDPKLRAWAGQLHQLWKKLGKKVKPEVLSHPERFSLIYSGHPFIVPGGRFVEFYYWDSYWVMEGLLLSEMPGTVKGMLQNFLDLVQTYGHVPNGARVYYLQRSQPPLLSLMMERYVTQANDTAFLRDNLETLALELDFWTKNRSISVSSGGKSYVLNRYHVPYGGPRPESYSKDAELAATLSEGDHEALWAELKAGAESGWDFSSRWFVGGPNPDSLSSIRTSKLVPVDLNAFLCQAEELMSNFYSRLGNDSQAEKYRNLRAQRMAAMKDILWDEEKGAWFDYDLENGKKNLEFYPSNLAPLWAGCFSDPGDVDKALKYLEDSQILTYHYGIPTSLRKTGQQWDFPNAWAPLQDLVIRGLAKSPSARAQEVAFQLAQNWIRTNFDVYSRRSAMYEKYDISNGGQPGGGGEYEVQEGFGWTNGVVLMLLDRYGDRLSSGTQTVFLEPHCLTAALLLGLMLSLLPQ

[5] = molecular target: T2, Lysosomal alpha-mannosidase (Bos taurus) (UniProt Q29451); experiment: Inhibition of lysosomal alpha-mannosidase in MDBK cells assessed as Man5-8GlcNAc2FOS formation at 0.1 to 1 mM after 24 hrs by HPLC analysis; type: cell-based
T2 sequence (whole entry): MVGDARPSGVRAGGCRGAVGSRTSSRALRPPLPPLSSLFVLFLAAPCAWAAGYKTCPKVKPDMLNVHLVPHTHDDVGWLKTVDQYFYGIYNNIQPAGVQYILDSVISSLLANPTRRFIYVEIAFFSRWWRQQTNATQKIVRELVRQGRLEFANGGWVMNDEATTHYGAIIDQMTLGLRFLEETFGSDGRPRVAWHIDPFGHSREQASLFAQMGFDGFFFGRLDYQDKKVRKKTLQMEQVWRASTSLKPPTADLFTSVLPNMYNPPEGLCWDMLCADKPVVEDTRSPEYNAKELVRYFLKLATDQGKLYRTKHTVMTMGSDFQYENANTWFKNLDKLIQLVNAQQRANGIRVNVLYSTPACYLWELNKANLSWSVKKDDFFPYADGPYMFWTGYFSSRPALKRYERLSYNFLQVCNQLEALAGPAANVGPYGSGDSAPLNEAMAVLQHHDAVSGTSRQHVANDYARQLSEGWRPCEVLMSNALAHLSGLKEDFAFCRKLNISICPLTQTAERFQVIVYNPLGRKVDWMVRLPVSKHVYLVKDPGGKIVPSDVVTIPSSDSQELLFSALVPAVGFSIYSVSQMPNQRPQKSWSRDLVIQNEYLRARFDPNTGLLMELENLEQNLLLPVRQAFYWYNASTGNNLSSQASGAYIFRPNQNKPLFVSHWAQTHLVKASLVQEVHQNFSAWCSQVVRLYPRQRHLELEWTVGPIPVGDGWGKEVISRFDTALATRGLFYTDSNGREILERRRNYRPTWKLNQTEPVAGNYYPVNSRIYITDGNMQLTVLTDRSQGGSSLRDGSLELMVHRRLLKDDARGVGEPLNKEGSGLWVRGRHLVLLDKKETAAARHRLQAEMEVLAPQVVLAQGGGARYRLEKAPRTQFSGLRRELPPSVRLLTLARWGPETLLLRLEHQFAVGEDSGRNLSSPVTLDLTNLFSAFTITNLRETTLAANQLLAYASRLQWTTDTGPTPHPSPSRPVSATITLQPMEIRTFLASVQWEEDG
In short: (§2)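 MDBK cells were treated with azepanes alongside untreated cells and a swainsonine control (1 mM, 24 h). Free oligosaccharides (FOS) were labelled with 2-AA and profiled by fluorescence HPLC. Mannosylated species were compared: Man3GlcNAc2 and Man5-8GlcNAc2 indicate lysosomal activity, and Man5GlcNAc1 indicates cytosolic mannosidase activity.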

[6] = Inhibition of jack beans alpha-mannosidase; design: species or system Canavalia ensiformis
[7] = molecular target: Probable alpha-glucosidase Os06g0675700 (Oryza sativa Japonica Group, UniProt Q653V7); experiment: Inhibition of rice alpha-glucosidase
[8] = molecular target: T3, Beta-galactosidase (Bos taurus, UniProt Q58D55); experiment: Inhibition of bovine liver beta-galactosidase
T3 sequence (Q58D55 whole entry): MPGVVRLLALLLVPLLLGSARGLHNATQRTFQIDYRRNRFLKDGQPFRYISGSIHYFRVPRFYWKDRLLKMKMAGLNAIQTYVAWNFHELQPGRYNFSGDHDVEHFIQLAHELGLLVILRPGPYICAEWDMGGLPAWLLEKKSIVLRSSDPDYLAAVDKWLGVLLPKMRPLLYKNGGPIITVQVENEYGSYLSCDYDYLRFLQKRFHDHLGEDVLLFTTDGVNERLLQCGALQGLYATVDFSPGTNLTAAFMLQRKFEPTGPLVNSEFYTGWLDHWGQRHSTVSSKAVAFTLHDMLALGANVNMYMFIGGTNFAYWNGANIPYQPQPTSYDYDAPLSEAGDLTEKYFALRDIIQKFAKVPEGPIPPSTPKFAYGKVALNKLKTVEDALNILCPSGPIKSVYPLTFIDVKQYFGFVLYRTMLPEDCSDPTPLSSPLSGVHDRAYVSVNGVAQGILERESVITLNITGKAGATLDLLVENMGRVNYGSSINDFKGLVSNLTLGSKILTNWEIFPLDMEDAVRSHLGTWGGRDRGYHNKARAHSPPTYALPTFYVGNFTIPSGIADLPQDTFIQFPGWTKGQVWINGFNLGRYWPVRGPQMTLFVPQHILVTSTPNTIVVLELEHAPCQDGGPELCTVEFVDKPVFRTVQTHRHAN

[9] = Inhibition of almond beta-glucosidase; design: species or system Prunus dulcis
[10] = test system: Helix pomatia; experiment: Inhibition of snail beta-mannosidase at 1000 uM; in short: as §1
[11] = molecular target: T4, Beta-glucuronidase (Bos taurus, UniProt A3KMY8); experiment: Inhibition of bovine liver beta glucuronidase
T4 sequence (A3KMY8 whole entry): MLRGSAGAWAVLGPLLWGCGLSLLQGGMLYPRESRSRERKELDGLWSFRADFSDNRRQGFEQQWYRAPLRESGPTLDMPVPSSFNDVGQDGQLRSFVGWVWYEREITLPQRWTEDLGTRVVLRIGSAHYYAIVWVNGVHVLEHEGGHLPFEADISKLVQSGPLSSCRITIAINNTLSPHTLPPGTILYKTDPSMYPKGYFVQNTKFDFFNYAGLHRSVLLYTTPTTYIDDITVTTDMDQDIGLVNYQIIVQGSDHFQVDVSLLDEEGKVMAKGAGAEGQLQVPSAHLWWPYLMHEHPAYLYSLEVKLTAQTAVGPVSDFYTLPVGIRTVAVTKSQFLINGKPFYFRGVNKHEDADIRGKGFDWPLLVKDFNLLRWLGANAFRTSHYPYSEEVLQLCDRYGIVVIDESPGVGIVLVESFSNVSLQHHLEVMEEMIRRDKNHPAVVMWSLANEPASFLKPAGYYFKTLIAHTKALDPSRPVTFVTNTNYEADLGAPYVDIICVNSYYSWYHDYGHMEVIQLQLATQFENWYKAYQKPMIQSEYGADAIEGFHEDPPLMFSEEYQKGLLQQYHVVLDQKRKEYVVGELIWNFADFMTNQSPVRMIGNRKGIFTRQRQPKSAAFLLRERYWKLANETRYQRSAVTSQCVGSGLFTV

[12] = molecular target: T5, Tissue alpha-L-fucosidase (Bos taurus, UniProt Q2KIM0); experiment: Inhibition of bovine kidney alpha-L-fucosidase
T5 sequence (Q2KIM0 whole entry): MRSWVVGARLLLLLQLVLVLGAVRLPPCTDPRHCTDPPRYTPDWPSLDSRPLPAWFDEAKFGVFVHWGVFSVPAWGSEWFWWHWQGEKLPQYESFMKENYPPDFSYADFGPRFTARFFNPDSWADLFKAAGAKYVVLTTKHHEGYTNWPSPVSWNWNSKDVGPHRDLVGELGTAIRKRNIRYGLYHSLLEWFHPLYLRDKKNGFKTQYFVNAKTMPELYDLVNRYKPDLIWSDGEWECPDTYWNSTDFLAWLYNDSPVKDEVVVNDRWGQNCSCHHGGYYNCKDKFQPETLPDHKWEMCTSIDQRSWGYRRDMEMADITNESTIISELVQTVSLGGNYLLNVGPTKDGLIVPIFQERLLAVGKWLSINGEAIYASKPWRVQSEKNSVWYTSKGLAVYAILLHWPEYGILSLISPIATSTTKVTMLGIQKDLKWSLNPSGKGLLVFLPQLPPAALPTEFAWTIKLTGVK

[13] = test system: Aspergillus niger; experiment: Inhibition of Aspergillus niger amyloglucosidase at 1000 uM; in short: as §1
[14] = test system: Prunus dulcis; experiment: Inhibition of almond beta-glucosidase at 1000 uM; in short: as §1
[15] = molecular target: T6, Beta-glucuronidase (Bos taurus) (UniProt A3KMY8); experiment: Inhibition of bovine liver beta glucuronidase at 1000 uM; in short: as §1
T6 sequence (whole entry): T4 sequence (A3KMY8 whole entry)

[16] = molecular target: T2, Lysosomal alpha-mannosidase (Bos taurus); experiment: Inhibition of lysosomal alpha-mannosidase in MDBK cells assessed as Man5-8GlcNAc2FOS formation at 1 mM after 24 hrs by HPLC analysis; type: cell-based; in short: as §2
[17] = test system: MDBK; experiment: Inhibition of cytosolic alpha-mannosidase in MDBK cells assessed as Man5GlcNAc1 formation at 1 mM after 24 hrs by HPLC analysis; type: cell-based; settings: Bos taurus; in short: as §2
[18] = molecular target: T7, Glucosylceramidase (Bos taurus) (UniProt Q2KHZ8); experiment: Inhibition of bovine liver beta-glucosidase at 1000 uM; in short: as §1
T7 sequence (whole entry): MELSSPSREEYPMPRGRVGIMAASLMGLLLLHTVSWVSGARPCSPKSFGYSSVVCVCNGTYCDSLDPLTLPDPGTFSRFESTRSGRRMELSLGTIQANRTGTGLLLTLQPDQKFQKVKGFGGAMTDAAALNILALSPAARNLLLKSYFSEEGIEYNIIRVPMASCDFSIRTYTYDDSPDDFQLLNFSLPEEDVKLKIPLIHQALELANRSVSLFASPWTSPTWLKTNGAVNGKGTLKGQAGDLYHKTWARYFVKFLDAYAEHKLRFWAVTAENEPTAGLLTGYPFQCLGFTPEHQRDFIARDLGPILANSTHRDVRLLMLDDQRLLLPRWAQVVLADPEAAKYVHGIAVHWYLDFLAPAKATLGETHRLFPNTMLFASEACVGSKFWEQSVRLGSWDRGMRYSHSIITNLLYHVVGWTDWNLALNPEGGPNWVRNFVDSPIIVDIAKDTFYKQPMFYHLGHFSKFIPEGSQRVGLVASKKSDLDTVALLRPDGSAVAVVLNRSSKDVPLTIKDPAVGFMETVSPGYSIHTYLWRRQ

[19] = test system: Coffea; experiment: Inhibition of coffee beans alpha-galactosidase at 1000 uM; in short: as §1
[20] = molecular target: T8, Tissue alpha-L-fucosidase (Bos taurus) (UniProt Q2KIM0); experiment: Inhibition of bovine kidney alpha-L-fucosidase at 1000 uM; in short: as §1
T8 sequence (whole entry): T5 sequence (Q2KIM0 whole entry)

[21] = test system: Canavalia ensiformis; experiment: Inhibition of jack beans alpha-mannosidase at 1000 uM; in short: as §1
[22] = molecular target: Probable alpha-glucosidase Os06g0675700 (Oryza sativa Japonica Group) (UniProt Q653V7); experiment: Inhibition of rice alpha-glucosidase at 1000 uM; in short: as §1
[23] = molecular target: Oligo-1,6-glucosidase IMA1 (Saccharomyces cerevisiae S288c, UniProt P53051); experiment: Inhibition of yeast alpha-glucosidase
Oligo-1,6-glucosidase IMA1, sequence (P53051 whole entry): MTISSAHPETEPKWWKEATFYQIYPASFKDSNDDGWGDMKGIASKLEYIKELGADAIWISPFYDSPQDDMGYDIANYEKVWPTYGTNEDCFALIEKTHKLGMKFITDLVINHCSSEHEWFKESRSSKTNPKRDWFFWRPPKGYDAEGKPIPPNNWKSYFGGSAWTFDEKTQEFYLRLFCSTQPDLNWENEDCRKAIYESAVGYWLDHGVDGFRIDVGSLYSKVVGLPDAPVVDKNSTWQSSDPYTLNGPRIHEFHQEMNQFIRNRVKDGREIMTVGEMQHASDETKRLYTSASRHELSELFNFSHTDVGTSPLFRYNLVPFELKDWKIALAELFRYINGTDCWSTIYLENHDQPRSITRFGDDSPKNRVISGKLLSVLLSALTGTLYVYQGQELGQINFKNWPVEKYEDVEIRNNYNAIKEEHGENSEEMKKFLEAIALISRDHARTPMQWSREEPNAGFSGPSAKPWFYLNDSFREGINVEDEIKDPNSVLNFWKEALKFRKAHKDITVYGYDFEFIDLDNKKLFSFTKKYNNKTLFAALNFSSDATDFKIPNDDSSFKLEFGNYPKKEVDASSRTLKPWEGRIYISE

Oligo-1,6-glucosidase IMA1 (Saccharomyces cerevisiae S288c), sequence (P53051 whole entry): as above
Probable alpha-glucosidase Os06g0675700, sequence (Q653V7 whole entry): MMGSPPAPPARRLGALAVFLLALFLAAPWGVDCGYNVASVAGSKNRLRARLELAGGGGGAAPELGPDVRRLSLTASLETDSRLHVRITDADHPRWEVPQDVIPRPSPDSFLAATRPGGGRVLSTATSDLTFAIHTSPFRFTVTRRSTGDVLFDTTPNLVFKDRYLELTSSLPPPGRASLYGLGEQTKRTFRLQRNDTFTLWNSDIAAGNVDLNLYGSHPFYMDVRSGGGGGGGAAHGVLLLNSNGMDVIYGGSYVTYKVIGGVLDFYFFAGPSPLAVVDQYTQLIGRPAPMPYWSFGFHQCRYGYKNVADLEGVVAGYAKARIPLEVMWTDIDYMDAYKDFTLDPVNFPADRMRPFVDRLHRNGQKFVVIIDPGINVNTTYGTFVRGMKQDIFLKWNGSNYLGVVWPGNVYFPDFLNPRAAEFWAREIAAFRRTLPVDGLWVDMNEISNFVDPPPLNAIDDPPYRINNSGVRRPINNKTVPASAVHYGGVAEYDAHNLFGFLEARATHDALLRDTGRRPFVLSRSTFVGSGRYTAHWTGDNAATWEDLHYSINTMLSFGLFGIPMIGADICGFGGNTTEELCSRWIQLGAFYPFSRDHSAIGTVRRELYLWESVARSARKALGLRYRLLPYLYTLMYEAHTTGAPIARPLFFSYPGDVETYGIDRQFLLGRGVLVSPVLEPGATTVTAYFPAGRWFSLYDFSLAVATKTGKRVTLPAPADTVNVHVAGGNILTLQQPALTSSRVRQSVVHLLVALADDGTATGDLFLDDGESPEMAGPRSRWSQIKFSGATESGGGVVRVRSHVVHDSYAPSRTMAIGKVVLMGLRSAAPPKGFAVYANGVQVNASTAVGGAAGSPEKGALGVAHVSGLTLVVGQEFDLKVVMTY
Probable alpha-glucosidase Os06g0675700 (Oryza sativa Japonica Group), sequence (Q653V7 whole entry): as above

Row | SMILES | IC50 [1] | inhibition [2] | inhibition [3] | inhibition [4] | inhibition [5] | IC50 [6] | IC50 [7] | IC50 [8] | IC50 [9] | inhibition [10] | IC50 [11] | IC50 [12] | inhibition [13] | inhibition [14] | inhibition [15] | inhibition [16] | inhibition [19] | inhibition [20] | inhibition [22] | other results
1 | C[C@@H]1CNC[C@@H](O)[C@@H](O)[C@@H]1O | 14 µM | 20.6% | 37.8% | 39.9% | inactive | 101 µM | 12 µM | 198 µM | 14 µM | 0.4% | 139 µM | 64 µM | 6.9% | – | – | – | – | – | – | –
2 | C[C@H]1CNC[C@@H](O)[C@@H](O)[C@@H]1O | – | 6.8% | 0% | 22.2% | – | 335 µM | 226 µM | 876 µM | – | 4.3% | – | 181 µM | 0% | 29.4% | 0% | Active | 37.6% | – | – | inhibition [17]: Active; inhibition [18]: 49.2%
3 | OC[C@H]1CNC[C@@H](O)[C@@H](O)[C@@H]1O | – | 0.9% | 18.9% | 16.6% | – | – | – | 442 µM | – | 0% | – | – | 14.2% | 41.4% | 0% | Active | 16.8% | 15.8% | 0% | inhibition [21]: 23%
4 | OC[C@@H]1CNC[C@@H](O)[C@@H](O)[C@@H]1O | 65 µM | 1.5% | – | 17.2% | inactive | 812 µM | – | 420 µM | 157 µM | 0% | 594 µM | – | 0.3% | – | – | – | – | 25% | 14.7% | IC50 [23]: 71 µM
